Results reported in ChEMBL document CHEMBL4325889, “Natural products hybrids: 3,5,4'-Trimethoxystilbene-5,6,7-trimethoxyflavone chimeric analogs as potential cytotoxic agents against diverse human cancer cells” (Eur J Med Chem, 2019).

Experiments:
Assay type in all cases: functional
UACC-257 = experiment: Growth inhibition of human UACC257 cells at 10 uM after 48 hrs by SRB assay relative to control; conditions: UACC-257, 48 h, read-out: GI
Procedure, shortened: (§1)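 NCI screen against its human cancer cell line panel by the standard NCI protocol, SRB protein stain. Single dose of 10 μM. Percent growth inhibition versus control; values above 100% mean the cell population fell below the starting number. Each value is the mean of duplicates.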

NCI-H23 = experiment: Growth inhibition of human NCI-H23 cells at 10 uM after 48 hrs by SRB assay relative to control; conditions: NCI-H23, 48 h, read-out: GI
Procedure, shortened: (§2)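 Screened at the National Cancer Institute by the standard NCI protocol using the sulforhodamine B assay, which measures cellular protein. Single dose of 10 µM. Result is percent growth inhibition; values above 100% mean cell number fell below the initial population. Values are the average of duplicates.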

RPMI-8226 = experiment: Growth inhibition of human RPMI8226 cells at 10 uM after 48 hrs by SRB assay relative to control; conditions: RPMI-8226, 48 h, read-out: GI; procedure, shortened: as §2
HOP-62 = experiment: Growth inhibition of human HOP62 cells at 10 uM after 48 hrs by SRB assay relative to control; conditions: HOP-62, 48 h, read-out: GI; procedure, shortened: as §2
CCRF-CEM = experiment: Growth inhibition of human CCRF-CEM cells at 10 uM after 48 hrs by SRB assay relative to control; conditions: read-out: GI; procedure, shortened: as §2
SK-MEL-28 = experiment: Growth inhibition of human SK-MEL-28 cells at 10 uM after 48 hrs by SRB assay relative to control; conditions: SK-MEL-28, 48 h, read-out: GI; procedure, shortened: as §2
KM12 = experiment: Growth inhibition of human KM12 cells at 10 uM after 48 hrs by SRB assay relative to control; conditions: KM12, 48 h, read-out: GI; procedure, shortened: as §2
NCI-H226 = experiment: Growth inhibition of human NCI-H226 cells at 10 uM after 48 hrs by SRB assay relative to control; conditions: NCI-H226, 48 h, read-out: GI; procedure, shortened: as §2
SW-620 = experiment: Growth inhibition of human SW620 cells at 10 uM after 48 hrs by SRB assay relative to control; conditions: SW-620, 48 h, read-out: GI; procedure, shortened: as §1
ACHN = experiment: Growth inhibition of human ACHN cells at 10 uM after 48 hrs by SRB assay relative to control; conditions: read-out: GI; procedure, shortened: as §2
SR = experiment: Growth inhibition of human SR cells at 10 uM after 48 hrs by SRB assay relative to control; conditions: read-out: GI; procedure, shortened: as §1
HCT-15 = experiment: Growth inhibition of human HCT15 cells at 10 uM after 48 hrs by SRB assay relative to control; conditions: HCT-15, 48 h, read-out: GI; procedure, shortened: as §2
OVCAR-8 = experiment: Growth inhibition of human OVCAR8 cells at 10 uM after 48 hrs by SRB assay relative to control; conditions: OVCAR-8, 48 h, read-out: GI; procedure, shortened: as §2
RXF 393 = experiment: Growth inhibition of human RXF393 cells at 10 uM after 48 hrs by SRB assay relative to control; conditions: RXF 393, 48 h, read-out: GI; procedure, shortened: as §2
MDA-MB-468 = experiment: Growth inhibition of human MDA-MB-468 cells at 10 uM after 48 hrs by SRB assay relative to control; conditions: MDA-MB-468, 48 h, read-out: GI; procedure, shortened: as §2
HCC 2998 = experiment: Growth inhibition of human HCC2998 cells at 10 uM after 48 hrs by SRB assay relative to control; conditions: HCC 2998, 48 h, read-out: GI; procedure, shortened: as §2
NCI-H460 = experiment: Growth inhibition of human NCI-H460 cells at 10 uM after 48 hrs by SRB assay relative to control; conditions: NCI-H460, 48 h, read-out: GI; procedure, shortened: as §2
OVCAR-4 = experiment: Growth inhibition of human OVCAR4 cells at 10 uM after 48 hrs by SRB assay relative to control; conditions: OVCAR-4, 48 h, read-out: GI; procedure, shortened: as §2
DU-145 = experiment: Growth inhibition of human DU145 cells at 10 uM after 48 hrs by SRB assay relative to control; conditions: DU-145, 48 h, read-out: GI; procedure, shortened: as §2
SNB-75 = experiment: Growth inhibition of human SNB75 cells at 10 uM after 48 hrs by SRB assay relative to control; conditions: SNB-75, 48 h, read-out: GI; procedure, shortened: as §1
MCF7 = experiment: Growth inhibition of human MCF7 cells at 10 uM after 48 hrs by SRB assay relative to control; conditions: MCF7, 48 h, read-out: GI; procedure, shortened: as §2
A549 = experiment: Growth inhibition of human A549 cells at 10 uM after 48 hrs by SRB assay relative to control; conditions: A549, 48 h, read-out: GI; procedure, shortened: as §2
UACC-62 = experiment: Growth inhibition of human UACC62 cells at 10 uM after 48 hrs by SRB assay relative to control; conditions: UACC-62, 48 h, read-out: GI; procedure, shortened: as §1
SN12C = experiment: Growth inhibition of human SN12C cells at 10 uM after 48 hrs by SRB assay relative to control; conditions: read-out: GI; procedure, shortened: as §2
SK-MEL-5 = experiment: Growth inhibition of human SK-MEL-5 cells at 10 uM after 48 hrs by SRB assay relative to control; conditions: SK-MEL-5, 48 h, read-out: GI; procedure, shortened: as §2
TK-10 = experiment: Growth inhibition of human TK10 cells at 10 uM after 48 hrs by SRB assay relative to control; conditions: TK-10, 48 h, read-out: GI; procedure, shortened: as §1
SNB-19 = experiment: Growth inhibition of human SNB19 cells at 10 uM after 48 hrs by SRB assay relative to control; conditions: SNB-19, 48 h, read-out: GI; procedure, shortened: as §1
OVCAR-3 = experiment: Growth inhibition of human OVCAR3 cells at 10 uM after 48 hrs by SRB assay relative to control; conditions: OVCAR-3, 48 h, read-out: GI; procedure, shortened: as §2
786-0 = experiment: Growth inhibition of human 786-0 cells at 10 uM after 48 hrs by SRB assay relative to control; conditions: 786-0, 48 h, read-out: GI; procedure, shortened: as §2
MOLT-4 = experiment: Growth inhibition of human MOLT4 cells at 10 uM after 48 hrs by SRB assay relative to control; conditions: MOLT-4, 48 h, read-out: GI; procedure, shortened: as §2
K562 = experiment: Growth inhibition of human K562 cells at 10 uM after 48 hrs by SRB assay relative to control; conditions: K562, 48 h, read-out: GI; procedure, shortened: as §2
Malme-3M = experiment: Growth inhibition of human MALME-3M cells at 10 uM after 48 hrs by SRB assay relative to control; conditions: read-out: GI; procedure, shortened: as §2
MDA-MB-435 = experiment: Growth inhibition of human MDA-MB-435 cells at 10 uM after 48 hrs by SRB assay relative to control; conditions: MDA-MB-435, 48 h, read-out: GI; procedure, shortened: as §2
NCI-H522 = experiment: Growth inhibition of human NCI-H522 cells at 10 uM after 48 hrs by SRB assay relative to control; conditions: NCI-H522, 48 h, read-out: GI; procedure, shortened: as §2
Hs-578T = experiment: Growth inhibition of human Hs 578T cells at 10 uM after 48 hrs by SRB assay relative to control; conditions: read-out: GI; procedure, shortened: as §2

Row | SMILES | inhibition of growth at 10 µM (UACC-257) [%] | inhibition of growth at 10 µM (NCI-H23) [%] | inhibition of growth at 10 µM (RPMI-8226) [%] | inhibition of growth at 10 µM (HOP-62) [%] | inhibition of growth at 10 µM (CCRF-CEM) [%] | inhibition of growth at 10 µM (SK-MEL-28) [%] | inhibition of growth at 10 µM (KM12) [%] | inhibition of growth at 10 µM (NCI-H226) [%] | inhibition of growth at 10 µM (SW-620) [%] | inhibition of growth at 10 µM (ACHN) [%] | inhibition of growth at 10 µM (SR) [%] | inhibition of growth at 10 µM (HCT-15) [%] | inhibition of growth at 10 µM (OVCAR-8) [%] | inhibition of growth at 10 µM (RXF 393) [%] | inhibition of growth at 10 µM (MDA-MB-468) [%] | inhibition of growth at 10 µM (HCC 2998) [%] | inhibition of growth at 10 µM (NCI-H460) [%] | inhibition of growth at 10 µM (OVCAR-4) [%] | inhibition of growth at 10 µM (DU-145) [%] | inhibition of growth at 10 µM (SNB-75) [%] | other results
1 | COc1cc2oc(-c3cccc(NC(=O)c4ccccc4)c3)cc(=O)c2c(OC)c1OC | 0.33 | 27.1 | 73.4 | 21.6 | 54.3 | 26.8 | 35.6 | 18.6 | 8.49 | 38.4 | 68.4 | 34.8 | 39 | 25.6 | 15.8 | 12.2 | 21.3 | 18.3 | 14.5 | 22.6 | inhibition of growth at 10 µM (MCF7): 22.7%; inhibition of growth at 10 µM (A549): 31.1%; inhibition of growth at 10 µM (UACC-62): 33.2%; inhibition of growth at 10 µM (SN12C): 23.8%; inhibition of growth at 10 µM (SK-MEL-5): 36.8%; inhibition of growth at 10 µM (TK-10): 8.72%; inhibition of growth at 10 µM (SNB-19): 8.59%; inhibition of growth at 10 µM (OVCAR-3): 15.8%; inhibition of growth at 10 µM (786-0): 21.9%; inhibition of growth at 10 µM (MOLT-4): 59.4%; inhibition of growth at 10 µM (K562): 56.9%; inhibition of growth at 10 µM (Malme-3M): 13.2%; inhibition of growth at 10 µM (MDA-MB-435): 19.3%; inhibition of growth at 10 µM (NCI-H522): 50.7%; inhibition of growth at 10 µM (Hs-578T): 2.76%
2 | COc1ccc(C(=O)Nc2cccc(-c3cc(=O)c4c(OC)c(OC)c(OC)cc4o3)c2)cc1 | -4.69 | 42.5 | 81.2 | 27.5 | 72.5 | 31 | 53.7 | 30.1 | 12 | 53 | 71.4 | 54.8 | 42.1 | 46.4 | 24.8 | 29.7 | 57.9 | 38 | 43.5 | 32.4 | inhibition of growth at 10 µM (MCF7): 33.5%; inhibition of growth at 10 µM (A549): 35.3%; inhibition of growth at 10 µM (UACC-62): 44.6%; inhibition of growth at 10 µM (SN12C): 50%; inhibition of growth at 10 µM (SK-MEL-5): 49.8%; inhibition of growth at 10 µM (TK-10): 23.3%; inhibition of growth at 10 µM (SNB-19): 35.4%; inhibition of growth at 10 µM (OVCAR-3): 33.2%; inhibition of growth at 10 µM (786-0): 45%; inhibition of growth at 10 µM (MOLT-4): 76.7%; inhibition of growth at 10 µM (K562): 79.4%; inhibition of growth at 10 µM (Malme-3M): 46.6%; inhibition of growth at 10 µM (MDA-MB-435): 30.4%; inhibition of growth at 10 µM (NCI-H522): 55.5%; inhibition of growth at 10 µM (Hs-578T): 57.1%
3 | COc1ccccc1C(=O)Nc1cccc(-c2cc(=O)c3c(O)c(OC)c(OC)cc3o2)c1 | 31.9 | 1.58 | 21.6 | 16.5 | 5.53 | -1.9 | 5.13 | 13 | 10.5 | 5.14 | 16.5 | 3.51 | 17.5 | -12.1 | -22.9 | -9.63 | -2.21 | -5.24 | -2.87 | 16.4 | inhibition of growth at 10 µM (MCF7): -1.88%; inhibition of growth at 10 µM (A549): 22.1%; inhibition of growth at 10 µM (UACC-62): 30.2%; inhibition of growth at 10 µM (SN12C): 5.29%; inhibition of growth at 10 µM (SK-MEL-5): 13.4%; inhibition of growth at 10 µM (TK-10): -0.86%; inhibition of growth at 10 µM (SNB-19): 25.4%; inhibition of growth at 10 µM (OVCAR-3): -14.6%; inhibition of growth at 10 µM (786-0): 11.3%; inhibition of growth at 10 µM (MOLT-4): 6.77%; inhibition of growth at 10 µM (K562): 15.5%; inhibition of growth at 10 µM (Malme-3M): -12.7%; inhibition of growth at 10 µM (MDA-MB-435): 1.26%; inhibition of growth at 10 µM (NCI-H522): 41%; inhibition of growth at 10 µM (Hs-578T): 11.4%
